The values below come from ChEMBL document CHEMBL1148712, “Design, synthesis, and SAR study of a series of N-alkyl-N'-[2-(aryloxy)-5-nitrobenzenesulfonyl]ureas and -cyanoguanidine as selective antagonists of the TPalpha and TPbeta isoforms of the human thromboxane A2 receptor” (J Med Chem, 2007).

pIC50: −log10 of the molar value. Activity calls are given as the source filed them. The rule behind the calls is not given here.

The target in assay [1] is T1, Thromboxane A2 receptor (Homo sapiens, UniProt P21731).
T1 sequence (P21731 whole entry): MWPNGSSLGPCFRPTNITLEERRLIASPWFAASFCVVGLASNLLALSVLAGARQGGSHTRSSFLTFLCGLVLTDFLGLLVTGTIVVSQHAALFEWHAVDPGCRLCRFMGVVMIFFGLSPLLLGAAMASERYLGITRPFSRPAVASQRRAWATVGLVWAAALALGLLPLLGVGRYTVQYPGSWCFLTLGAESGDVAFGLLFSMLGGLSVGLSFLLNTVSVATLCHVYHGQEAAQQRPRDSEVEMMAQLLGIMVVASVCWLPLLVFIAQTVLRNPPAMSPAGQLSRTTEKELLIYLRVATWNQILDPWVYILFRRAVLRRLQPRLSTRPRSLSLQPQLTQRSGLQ
Description: Antagonist activity at human thromboxane A2 receptor isoform alpha expressed in HEK293 cells assessed as inhibition of U46619-induced calcium mobilization. In kind it is functional, cell-based. An outline of the steps: (§1)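 HA-tagged receptor stably overexpressed in HEK293 cells grown in DMEM with 10% FBS. Trypsinized cells washed in Krebs-HEPES pH 7.4, loaded 1 h with Fluo-4/AM (5 µg/mL), rinsed, 150 000 cells/well. Compound (10^-8 to 10^-5 M final) for 10 min before U46619 (1 µM final). Emission at 538; Triton/EGTA calibration, Kd 385 nM. IC50 by nonlinear regression, ≥3 curves.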
Background: Calcium flux is commonly read through the fluorescence of an indicator in the cells.

The target of assay [2] is T1, Thromboxane A2 receptor. Description: Antagonist activity at human thromboxane A2 receptor isoform beta expressed in HEK293 cells assessed as inhibition of U46619-induced calcium mobilization. The assay is classed as functional, cell-based. An outline of the steps:
as §1

The target in assay [3] is T2, Thromboxane A2 receptor (Homo sapiens) (UniProt P21731).
T2 sequence (whole entry): T1 sequence (P21731 whole entry)
Description: Ratio of IC50 for thromboxane A2 receptor isoform alpha to IC50 for thromboxane A2 receptor isoform beta. In kind it is functional. An outline of the steps:
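Selectivity index calculated as IC50 for TPα divided by IC50 for TPβ. Both IC50s come from U46619 (1 µM)-induced Fluo-4 [Ca2+]i assays in HEK293 cells stably overexpressing the respective isoform.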

Assay [4] deals with Platelet. Description: Inhibition of U46619-induced human platelet aggregation. In kind it is functional, cell-based. An outline of the steps:
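Turbidimetric Born method on PRP from 10 healthy donors aged 20-30, medication-free for 14 days. Platelets adjusted to 3 × 10⁸ cells/mL with PPP, stirred at 1000 rpm. Compound (10^-9 to 10^-5 M) preincubated 3 min at 37 °C, then U46619 (1 µM final). Maximum light transmission read 6 min after inducer; IC50 by nonlinear regression from ≥3 curves.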

Assay [5] deals with T2, Thromboxane A2 receptor (Homo sapiens). Description: Antagonist activity at human thromboxane A2 receptor isoform beta expressed in HEK293 cells assessed as inhibition of U46619-induced calcium mobilization at 0.1 uM. The assay is classed as functional, cell-based. An outline of the steps:
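HEK293 cells stably overexpressing HA-tagged TPβ, loaded 1 h with Fluo-4/AM (5 µg/mL) in Krebs-HEPES pH 7.4. Compound at 0.1 µM for 10 min, then U46619 (1 µM final). Fluorescence calibrated to [Ca2+]i with Triton X-100 and EGTA; response taken against the rise with U46619 alone.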

With `CCCCCNC(=O)NS(=O)(=O)c1cc([N+](=O)[O-])ccc1Oc1ccc(I)cc1`, the values for the pIC50 in assay [1] and in assay [2] were 5.66 and 6.52, respectively. Moreover, in assay [3], the Ratio IC50 worked out at 7.2.
For `CCCCNC(=O)NS(=O)(=O)c1cc([N+](=O)[O-])ccc1Oc1cccc(C)c1`, in that order: 5.72, 6.81 and 12.3.
For `CCCCCNC(=O)NS(=O)(=O)c1cc([N+](=O)[O-])ccc1Oc1cccc(Cl)c1`, the pIC50 (as a rule, the IC50 on a negative log10 scale, so that one unit is a factor of ten) in assay [1] was 5.62; in assay [2], 6.70. In addition, in assay [3], the Ratio IC50 came out at 11.9.
For `Cc1ccc(Oc2ccc([N+](=O)[O-])cc2S(=O)(=O)NC(=O)NC(C)C)cc1`, the negative logarithm of the IC50 (pIC50) in assay [1] was 5.06; in assay [2], 6.07. The Ratio IC50 in assay [3] was 10.4.
With `Cc1cc(Oc2ccc([N+](=O)[O-])cc2S(=O)(=O)NC(=O)NC(C)(C)C)ccc1Cl`, the pIC50 is 5.97 in assay [1] and 6.95 in assay [2]. The Ratio IC50 in assay [3] amounted to 9.6.
`CCCCCNC(=O)NS(=O)(=O)c1cc([N+](=O)[O-])ccc1Oc1ccc(OCCC)cc1`: the negative-log IC50 (pIC50) was 4.56 in assay [1] and 5.32 in assay [2]. Moreover, the Ratio IC50 in assay [3] was 5.6.
With `CCCCCNC(=O)NS(=O)(=O)c1cc([N+](=O)[O-])ccc1Oc1ccc(OC)cc1`, the negative-log IC50 (pIC50) in assay [1] was 5.57; in assay [2], 6.35. Also, the Ratio IC50 in assay [3] came out at 6.
For the compound `CC(C)(C)NC(=O)NS(=O)(=O)c1cc([N+](=O)[O-])ccc1Oc1cccc(I)c1`, the figures for the negative-log IC50 (pIC50) in assay [1] and in assay [2] were 6.33 and 7.02, respectively. Besides, the Ratio IC50 in assay [3] was 4.9.
Turning to `CCCCCNC(=O)NS(=O)(=O)c1cc([N+](=O)[O-])ccc1Oc1ccc(Br)cc1`, the pIC50 in assay [1] was 6.00; in assay [2] it was 6.92. Besides, in assay [3], the Ratio IC50 stood at 8.4.
In the case of `CCCCCNC(=O)NS(=O)(=O)c1cc([N+](=O)[O-])ccc1Oc1ccc(Cl)c(C)c1`, the pIC50 in assay [1] was 5.43; in assay [2] it was 6.25. Moreover, the Ratio IC50 in assay [3] came to 6.6.
As for `CC(C)(C)NC(=O)NS(=O)(=O)c1cc([N+](=O)[O-])ccc1Oc1ccccc1Br`, the pIC50 in assay [1] was 5.59; in assay [2], 6.82. Besides, in assay [3], the Ratio IC50 was 17.
For the compound `CCCCCNC(=O)NS(=O)(=O)c1cc([N+](=O)[O-])ccc1Oc1ccc(OCC)cc1`, the negative-log IC50 (pIC50) in assay [1] is 4.87; in assay [2] it was 6.13. Further, in assay [3], the Ratio IC50 was determined as 18.1.
Take `CCCCCNC(=O)NS(=O)(=O)c1cc([N+](=O)[O-])ccc1Oc1ccc(Cl)cc1`: the pIC50 in assay [1] is 6.06; in assay [2], 7.01. Further, the Ratio IC50 in assay [3] was determined as 8.9.
For the compound `Cc1cccc(Oc2ccc([N+](=O)[O-])cc2S(=O)(=O)NC(=O)NC(C)C)c1`, the results for the pIC50 in assay [1] and in assay [2] were 5.58 and 6.69, respectively. Moreover, in assay [3], the Ratio IC50 came to 12.9.
In the same order, the values of `CCCCCNC(=O)NS(=O)(=O)c1cc([N+](=O)[O-])ccc1Oc1ccccc1Br` are 5.50, 6.37 and 7.4.
As to `CCCCCNC(=O)NS(=O)(=O)c1cc([N+](=O)[O-])ccc1Oc1cccc(Br)c1`, the figures for the negative logarithm of the IC50 (pIC50) in assay [1] and in assay [2] were 5.23 and 6.38, respectively. In addition, the Ratio IC50 in assay [3] was 14.2.
Regarding `COc1ccc(Oc2ccc([N+](=O)[O-])cc2S(=O)(=O)NC(=O)NC(C)(C)C)cc1`, the pIC50 in assay [1] is 5.71; in assay [2], 6.82. The Ratio IC50 in assay [3] was found to be 12.7.
For the compound `CC(C)(C)NC(=O)NS(=O)(=O)c1cc([N+](=O)[O-])ccc1Oc1ccc(Br)cc1`, the pIC50 was 5.78 in assay [1] and 6.28 in assay [2]. In assay [3], the Ratio IC50 was 3.2.
In the case of `CCOc1ccc(Oc2ccc([N+](=O)[O-])cc2S(=O)(=O)NC(=O)NC(C)(C)C)cc1`, the negative logarithm of the IC50 (pIC50) in assay [1] is 4.72; in assay [2], 5.96. Also, in assay [3], the Ratio IC50 stood at 17.5.
For the compound `CC(C)(C)NC(=O)NS(=O)(=O)c1cc([N+](=O)[O-])ccc1Oc1ccc(Cl)cc1`, the negative logarithm of the IC50 (pIC50) was 5.52 in assay [1] and 6.40 in assay [2]. Also, the Ratio IC50 in assay [3] is 7.6.
For the compound `CCCCCNC(=O)NS(=O)(=O)c1cc([N+](=O)[O-])ccc1Oc1cccc(I)c1`, the results for the negative logarithm of the IC50 (pIC50) in assay [1] and in assay [2] were 5.34 and 6.05, respectively. For the same compound, in assay [3], the Ratio IC50 was 5.1.
Turning to `CC(C)(C)NC(=O)NS(=O)(=O)c1cc([N+](=O)[O-])ccc1Oc1ccc(I)cc1`, the values for the pIC50 in assay [1] and in assay [2] were 5.67 and 6.40, respectively. Moreover, the Ratio IC50 in assay [3] was found to be 5.4.
`CCCNC(=O)NS(=O)(=O)c1cc([N+](=O)[O-])ccc1Oc1ccc(C)cc1`: the pIC50 in assay [1] is 5.37; in assay [2], 6.35. Moreover, the Ratio IC50 in assay [3] came to 9.4.
In the case of `CCCCCNC(=O)NS(=O)(=O)c1cc([N+](=O)[O-])ccc1Oc1cccc(C)c1`, the pIC50 in assay [1] was 5.60; in assay [2], 6.65. In addition, the Ratio IC50 in assay [3] came to 11.3.
As for `CC(C)(C)NC(=O)NS(=O)(=O)c1cc([N+](=O)[O-])ccc1Oc1ccccc1Cl`, the pIC50 in assay [1] is 5.62; in assay [2], 6.69. Moreover, the Ratio IC50 in assay [3] was 11.8.
As to `COc1cc(C)ccc1Oc1ccc([N+](=O)[O-])cc1S(=O)(=O)NC(=O)NC(C)(C)C`, the negative-log IC50 (pIC50) in assay [1] was 6.28; in assay [2], 7.28. In addition, in assay [3], the Ratio IC50 was found to be 10.2.
For the compound `CCCCNC(=O)NS(=O)(=O)c1cc([N+](=O)[O-])ccc1Oc1ccccc1C`, the figures for the pIC50 in assay [1] and in assay [2] were 6.17 and 7.38, respectively. Also, the Ratio IC50 in assay [3] is 16.1.
For `Cc1ccc(Nc2ccc([N+](=O)[O-])cc2S(=O)(=O)NC(=O)NC(C)(C)C)cc1`, in assay [3], the Ratio IC50 was 6.01.
As for `CCCCCNC(=O)NS(=O)(=O)c1cc([N+](=O)[O-])ccc1Oc1ccccc1C`, the negative logarithm of the IC50 (pIC50) in assay [1] is 5.79; in assay [2], 6.74. Also, the Ratio IC50 in assay [3] came out at 9.
For `CCCCCNC(=O)NS(=O)(=O)c1cc([N+](=O)[O-])ccc1Oc1ccccc1Cl`, the results for the pIC50 in assay [1] and in assay [2] were 5.51 and 6.41, respectively. Moreover, in assay [3], the Ratio IC50 amounted to 7.9.
As to `Cc1ccc(Oc2ccc([N+](=O)[O-])cc2S(=O)(=O)NC(=NC(C)(C)C)NC#N)cc1`, the negative-log IC50 (pIC50) in assay [1] is 5.68; in assay [2], 6.24.
As for `CC(C)(C)NC(=O)NS(=O)(=O)c1cc([N+](=O)[O-])ccc1Oc1cccc(Br)c1`, the negative logarithm of the IC50 (pIC50) in assay [1] is 6.17; in assay [2] it was 7.23. Besides, the Ratio IC50 in assay [3] was 11.6.
`Cc1cccc(Oc2ccc([N+](=O)[O-])cc2S(=O)(=O)NC(=O)NC(C)(C)C)c1`: the figures for the negative-log IC50 (pIC50) in assay [4], in assay [1] and in assay [2] were 6.29, 6.40 and 7.77, respectively. Also, in assay [5], the outcome was Active.
With `CCCOc1ccc(Oc2ccc([N+](=O)[O-])cc2S(=O)(=O)NC(=O)NC(C)(C)C)cc1`, the pIC50 is 4.97 in assay [1] and 6.06 in assay [2]. Further, the Ratio IC50 in assay [3] came out at 12.3.
Turning to `Cc1ccccc1Oc1ccc([N+](=O)[O-])cc1S(=O)(=O)NC(=O)NC(C)C`, the negative logarithm of the IC50 (pIC50) was 5.06 in assay [1] and 6.30 in assay [2]. The Ratio IC50 in assay [3] amounted to 17.5.
In the case of `Cc1ccccc1Oc1ccc([N+](=O)[O-])cc1S(=O)(=O)NC(=O)NC(C)(C)C`, the pIC50 in assay [1] was 5.42; in assay [2], 6.63. For the same compound, the Ratio IC50 in assay [3] came to 16.1.
Regarding `Cc1ccc(Oc2ccc([N+](=O)[O-])cc2S(=O)(=O)N/C(=N\C#N)NC(C)(C)C)cc1`, in assay [3], the Ratio IC50 came out at 3.6.
With `CC(C)(C)NC(=O)NS(=O)(=O)c1cc([N+](=O)[O-])ccc1Oc1cccc(Cl)c1`, the negative logarithm of the IC50 (pIC50) was 6.16 in assay [1] and 7.14 in assay [2]. Also, in assay [3], the Ratio IC50 is 9.6.
As for `COc1cccc(Oc2ccc([N+](=O)[O-])cc2S(=O)(=O)NC(=O)NC(C)(C)C)c1`, the pIC50 in assay [1] is 5.71; in assay [2], 7.00. Further, the Ratio IC50 in assay [3] was 19.9.
